Test results taken from ChEMBL document CHEMBL4402551 (Eur J Med Chem, 2020).
Active and inactive are the calls of the source. The calls are words filed in the database; no cut-off is given here.

What was measured:
[1] = Inhibition of Influenza A virus (A/Duck/Guangdong/674/2014(H5N6)) Neuraminidase N6 preincubated for 10 mins followed by MUNANA substrate addition and measured after 40 mins by fluorescence method
Influenza A virus [2] = test: Antiviral activity against Influenza A virus (A/goose/Guangdong/SH7/2013(H5N1)) infected in chicken embryo fibroblasts assessed as protection against virus-induced cytopathic effect incubated for 48 hrs by CCK8 assay; type: functional, organism-based
Influenza A virus [3] = test: Antiviral activity against Influenza A virus (A/Chicken/Hebei/LZF/2014(H5N2)) infected in chicken embryo fibroblasts assessed as protection against virus-induced cytopathic effect incubated for 48 hrs by CCK8 assay; type: functional, organism-based
Influenza A virus [4] = test: Antiviral activity against Influenza A virus (A/Duck/Guangdong/674/2014(H5N6)) infected in chicken embryo fibroblasts assessed as protection against virus-induced cytopathic effect incubated for 48 hrs by CCK8 assay; type: functional, organism-based
[5] = Cytotoxicity against CEF after 48 hrs by CCK8 assay; design: species or system Gallus gallus; conditions: chicken, CEF cells
In short: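 Uninfected chicken embryo fibroblasts are given compound, serially diluted 3-fold in DMEM with 1% FBS from a DMSO stock, at 37 °C and 5% CO2 for 48 h. Viability is read as A450 after 90 min with CCK-8 at 37 °C. CC50 is derived as for EC50.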

Influenza A virus [6] = test: Antiviral activity against Influenza A virus (A/Chicken/Hebei/LZF/2014(H5N2)) infected in chicken embryonated eggs assessed as chicken embryo survival at 10 mM incubated with virus for 1 hr followed by inoculation and measured after 72 hrs relative to control; type: functional
Influenza A virus [7] = test: Antiviral activity against Influenza A virus (A/Chicken/Hebei/LZF/2014(H5N2)) infected in chicken embryonated eggs assessed as protection against virus-induced chicken embryo death at 2.5 to 0.156 mM incubated with virus for 1 hr followed by inoculation and measured after 72 hrs; type: functional, organism-based
Influenza A virus [8] = test: Antiviral activity against Influenza A virus (A/Chicken/China/415/2013 (H9N2)) infected in chicken embryonated eggs assessed as chicken embryo survival at 10 to 0.156 mM incubated with virus for 1 hr followed by inoculation and measured after 72 hrs relative to control; type: functional
Influenza A virus [9] = test: Antiviral activity against Influenza A virus (A/Chicken/China/415/2013 (H9N2)) infected in chicken embryonated eggs assessed as chicken embryo survival at 10 to 0.625 mM incubated with virus for 1 hr followed by inoculation and measured after 72 hrs relative to control; type: functional

SMILES	IC50 [1]	also measured
CCC(CC)O[C@@H]1C=C(C(=O)NC(C)(C)c2cn(Cc3ccc([N+](=O)[O-])cc3)nn2)C[C@H](N)[C@H]1NC(C)=O	> 10 µM	–
CCC(CC)O[C@@H]1C=C(C(=O)NCc2cn(CCc3ccc(Br)cc3)nn2)C[C@H](N)[C@H]1NC(C)=O	6.34 µM	–
CCC(CC)O[C@@H]1C=C(C(=O)NCc2cn(CSc3ccccc3)nn2)C[C@H](N)[C@H]1NC(C)=O	4.59 µM	–
CCC(CC)O[C@@H]1C=C(C(=O)NCc2cn(Cc3ccccc3[N+](=O)[O-])nn2)C[C@H](N)[C@H]1NC(C)=O	> 10 µM	–
CCC(CC)O[C@@H]1C=C(C(=O)NCc2cn([C@H]3C[C@H](n4cc(C)c(=O)[nH]c4=O)O[C@@H]3CO)nn2)C[C@H](N)[C@H]1NC(C)=O	0.29 µM	–
CCC(CC)O[C@@H]1C=C(C(=O)NCc2cn(Cc3ccc(Br)cc3)nn2)C[C@H](N)[C@H]1NC(C)=O	0.16 µM	EC50 (Influenza A virus [2]): 2.45 µM; EC50 (Influenza A virus [3]): 0.43 µM; EC50 (Influenza A virus [4]): 2.8 µM; CC50 at 48 h [5]: > 1000 µM; Activity (Influenza A virus [6]): 20%; Activity (Influenza A virus [7]): inactive; Activity (Influenza A virus [8]): >80%
CCC(CC)O[C@@H]1C=C(C(=O)NCc2cn(Cc3cccc(F)c3)nn2)C[C@H](N)[C@H]1NC(C)=O	2 µM	–
CCC(CC)O[C@@H]1C=C(C(=O)NCc2cn(Cc3cccc([N+](=O)[O-])c3)nn2)C[C@H](N)[C@H]1NC(C)=O	2.85 µM	–
CCC(CC)O[C@@H]1C=C(C(=O)NCCc2cn(Cc3ccc([N+](=O)[O-])cc3)nn2)C[C@H](N)[C@H]1NC(C)=O	7.6 µM	–
CCC(CC)O[C@@H]1C=C(C(=O)NCc2cn(CC(=O)N3CCCC3)nn2)C[C@H](N)[C@H]1NC(C)=O	1.4 µM	–
CCC(CC)O[C@@H]1C=C(C(=O)NC(C)(C)c2cn([C@H]3C[C@H](n4cc(C)c(=O)[nH]c4=O)O[C@@H]3CO)nn2)C[C@H](N)[C@H]1NC(C)=O	0.58 µM	EC50 (Influenza A virus [2]): 6.28 µM; EC50 (Influenza A virus [3]): 0.53 µM; EC50 (Influenza A virus [4]): > 20 µM; CC50 at 48 h [5]: > 1000 µM
CCC(CC)O[C@@H]1C=C(C(=O)NCc2cn(Cc3ccccc3Cl)nn2)C[C@H](N)[C@H]1NC(C)=O	0.13 µM	EC50 (Influenza A virus [2]): 3.32 µM; EC50 (Influenza A virus [3]): 0.47 µM; EC50 (Influenza A virus [4]): 8.6 µM; CC50 at 48 h [5]: > 1000 µM
CCC(CC)O[C@@H]1C=C(C(=O)NC(C)(C)c2cn(Cc3ccc(Br)cc3)nn2)C[C@H](N)[C@H]1NC(C)=O	> 10 µM	–
CCC(CC)O[C@@H]1C=C(C(=O)NCc2cn(Cc3ccccc3)nn2)C[C@H](N)[C@H]1NC(C)=O	1 µM	–
CCC(CC)O[C@@H]1C=C(C(=O)NCc2cn(Cc3ccc(C)cc3)nn2)C[C@H](N)[C@H]1NC(C)=O	5.5 µM	–
CCC(CC)O[C@@H]1C=C(C(=O)NCc2cn(CCc3ccccc3)nn2)C[C@H](N)[C@H]1NC(C)=O	0.57 µM	–
CCC(CC)O[C@@H]1C=C(C(=O)NCc2cn(C3CCCCC3)nn2)C[C@H](N)[C@H]1NC(C)=O	2.01 µM	–
CCC(CC)O[C@@H]1C=C(C(=O)NCc2cn(Cc3ccccc3Br)nn2)C[C@H](N)[C@H]1NC(C)=O	> 10 µM	–
CCC(CC)O[C@@H]1C=C(C(=O)NCCc2cn(Cc3ccc(Br)cc3)nn2)C[C@H](N)[C@H]1NC(C)=O	> 10 µM	–
CCC(CC)O[C@@H]1C=C(C(=O)NCc2cn(Cc3ccc(Cl)c(F)c3)nn2)C[C@H](N)[C@H]1NC(C)=O	2.8 µM	–
CCC(CC)O[C@@H]1C=C(C(=O)NCc2cn(Cc3ccc(F)cc3)nn2)C[C@H](N)[C@H]1NC(C)=O	3.2 µM	–
CCC(CC)O[C@@H]1C=C(C(=O)O)C[C@H](N)[C@H]1NC(C)=O [OSELTAMIVIR CARBOXYLATE]	0.018 µM	EC50 (Influenza A virus [2]): 0.22 µM; EC50 (Influenza A virus [3]): 0.18 µM; EC50 (Influenza A virus [4]): 0.43 µM; CC50 at 48 h [5]: > 1000 µM; Activity (Influenza A virus [6]): 80%; Activity (Influenza A virus [7]): inactive; Activity (Influenza A virus [9]): >80%
CCC(CC)O[C@@H]1C=C(C(=O)NCc2cn(Cc3ccc([N+](=O)[O-])cc3)nn2)C[C@H](N)[C@H]1NC(C)=O	1.17 µM	–
CCC(CC)O[C@@H]1C=C(C(=O)NCc2cn(Cc3ccc(-c4ccccc4)cc3)nn2)C[C@H](N)[C@H]1NC(C)=O	2.2 µM	–
CCC(CC)O[C@@H]1C=C(C(=O)NCc2cn(CC(=O)N3CCOCC3)nn2)C[C@H](N)[C@H]1NC(C)=O	0.79 µM	EC50 (Influenza A virus [2]): 3.1 µM; EC50 (Influenza A virus [3]): 1 µM; EC50 (Influenza A virus [4]): 3.78 µM; CC50 at 48 h [5]: > 1000 µM
CCC(CC)O[C@@H]1C=C(C(=O)NCCc2cn([C@H]3C[C@H](n4cc(C)c(=O)[nH]c4=O)O[C@@H]3CO)nn2)C[C@H](N)[C@H]1NC(C)=O	> 10 µM	–
CCC(CC)O[C@@H]1C=C(C(=O)NCc2cn(Cc3cccc(Cl)c3)nn2)C[C@H](N)[C@H]1NC(C)=O	2.56 µM	–
